Measured values taken from ChEMBL document CHEMBL5696442, “Discovery of type II inhibitors of TGFβ-activated kinase 1 (TAK1) and mitogen-activated protein kinase kinase kinase kinase 2 (MAP4K2)” (J Med Chem, 2015).

Key:
[1] = target: T1, Mitogen-activated protein kinase 10 (Homo sapiens, UniProt P53779); experiment: Inhibition of JNK3 Lys2 labeling site in human Huh-7 cell lysate at 1 uM by KiNativ Profiling analysis relative to control; format: subcellular
[2] = target: Mitogen-activated protein kinase 14 (Homo sapiens, UniProt Q16539); experiment: Inhibition of p38 alpha Lys2 labeling site in human Huh-7 cell lysate at 1 uM by KiNativ Profiling analysis relative to control; format: subcellular
[3] = target: TRAF2 and NCK-interacting protein kinase (Homo sapiens) (UniProt Q9UKE5); experiment: Inhibition of ZC2 Lys2 labeling site in human Huh-7 cell lysate at 1 uM by KiNativ Profiling analysis relative to control; format: subcellular
[4] = AUC last in Swiss albino mouse at 10 mg/kg, po measured upto 24 hrs by LC/MS/MS analysis; format: ADME, organism-based; conditions: in vivo
[5] = target: T1, Mitogen-activated protein kinase 10; experiment: Inhibition of JNK3 Lys2 labeling site in human A-375 cells at 0.5 uM by KiNativ Profiling analysis relative to control; format: cell-based
[6] = target: T2, Mitogen-activated protein kinase 13 (Homo sapiens) (UniProt O15264); experiment: Inhibition of p38 delta Lys2 labeling site in human A-375 cells at 5 uM by KiNativ Profiling analysis relative to control; format: cell-based
T2 sequence (whole entry): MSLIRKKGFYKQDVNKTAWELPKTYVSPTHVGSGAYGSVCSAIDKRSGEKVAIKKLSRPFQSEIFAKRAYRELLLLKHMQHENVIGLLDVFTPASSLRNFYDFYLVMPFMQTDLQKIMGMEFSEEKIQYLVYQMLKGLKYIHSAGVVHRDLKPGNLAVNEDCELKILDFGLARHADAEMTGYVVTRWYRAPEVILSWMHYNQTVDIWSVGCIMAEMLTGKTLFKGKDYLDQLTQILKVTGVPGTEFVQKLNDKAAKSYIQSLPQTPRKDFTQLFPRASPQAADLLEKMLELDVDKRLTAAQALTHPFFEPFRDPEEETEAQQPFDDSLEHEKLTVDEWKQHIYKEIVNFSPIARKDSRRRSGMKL

[7] = target: Cyclin-dependent kinase 16 (Homo sapiens) (UniProt Q00536); experiment: Inhibition of PCTAIRE1 Lys1 labeling site in human A-375 cells at 5 uM by KiNativ Profiling analysis relative to control; format: cell-based
[8] = target: T3, Acylglycerol kinase, mitochondrial (Homo sapiens) (UniProt Q53H12); experiment: Inhibition of AGK ATP labeling site in human A-375 cells at 0.5 uM by KiNativ Profiling analysis relative to control; format: cell-based
T3 sequence (whole entry): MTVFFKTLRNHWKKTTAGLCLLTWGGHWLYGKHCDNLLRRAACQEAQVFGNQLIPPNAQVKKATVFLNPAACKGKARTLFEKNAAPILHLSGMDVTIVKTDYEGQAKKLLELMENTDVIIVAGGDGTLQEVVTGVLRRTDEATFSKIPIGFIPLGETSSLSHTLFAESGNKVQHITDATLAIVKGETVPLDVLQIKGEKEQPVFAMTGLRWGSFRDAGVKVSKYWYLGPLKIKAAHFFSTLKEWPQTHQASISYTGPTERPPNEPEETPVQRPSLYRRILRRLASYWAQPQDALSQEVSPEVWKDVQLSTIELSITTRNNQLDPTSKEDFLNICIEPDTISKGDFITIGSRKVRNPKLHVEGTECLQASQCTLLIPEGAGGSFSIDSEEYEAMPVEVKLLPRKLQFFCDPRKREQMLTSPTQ
How it was run: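 Live A375 melanoma cells were treated with compound at 5 or 0.5 μM, then lysed. The lysates were labeled with a lysine-reactive ATP or ADP-biotin probe. Kinase protection from probe labeling was measured by KiNativ.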

[9] = target: Serine/threonine-protein kinase PLK1 (Homo sapiens) (UniProt P53350); experiment: Inhibition of PLK1 Lys1 labeling site in human A-375 cells at 0.5 uM by KiNativ Profiling analysis relative to control; format: cell-based
[10] = target: Tyrosine-protein kinase Fer (Homo sapiens, UniProt P16591); experiment: Inhibition of FER ACT labeling site in human A-375 cells at 0.05 uM by KiNativ Profiling analysis relative to control; format: cell-based
[11] = target: T4, Serine/threonine-protein kinase Nek9 (Homo sapiens) (UniProt Q8TD19); experiment: Inhibition of NEK9 Lys1 labeling site harbouring TEDDSLVVWKEVDLTR in human A-375 cells at 0.05 uM by KiNativ Profiling analysis relative to control; format: cell-based
T4 sequence (whole entry): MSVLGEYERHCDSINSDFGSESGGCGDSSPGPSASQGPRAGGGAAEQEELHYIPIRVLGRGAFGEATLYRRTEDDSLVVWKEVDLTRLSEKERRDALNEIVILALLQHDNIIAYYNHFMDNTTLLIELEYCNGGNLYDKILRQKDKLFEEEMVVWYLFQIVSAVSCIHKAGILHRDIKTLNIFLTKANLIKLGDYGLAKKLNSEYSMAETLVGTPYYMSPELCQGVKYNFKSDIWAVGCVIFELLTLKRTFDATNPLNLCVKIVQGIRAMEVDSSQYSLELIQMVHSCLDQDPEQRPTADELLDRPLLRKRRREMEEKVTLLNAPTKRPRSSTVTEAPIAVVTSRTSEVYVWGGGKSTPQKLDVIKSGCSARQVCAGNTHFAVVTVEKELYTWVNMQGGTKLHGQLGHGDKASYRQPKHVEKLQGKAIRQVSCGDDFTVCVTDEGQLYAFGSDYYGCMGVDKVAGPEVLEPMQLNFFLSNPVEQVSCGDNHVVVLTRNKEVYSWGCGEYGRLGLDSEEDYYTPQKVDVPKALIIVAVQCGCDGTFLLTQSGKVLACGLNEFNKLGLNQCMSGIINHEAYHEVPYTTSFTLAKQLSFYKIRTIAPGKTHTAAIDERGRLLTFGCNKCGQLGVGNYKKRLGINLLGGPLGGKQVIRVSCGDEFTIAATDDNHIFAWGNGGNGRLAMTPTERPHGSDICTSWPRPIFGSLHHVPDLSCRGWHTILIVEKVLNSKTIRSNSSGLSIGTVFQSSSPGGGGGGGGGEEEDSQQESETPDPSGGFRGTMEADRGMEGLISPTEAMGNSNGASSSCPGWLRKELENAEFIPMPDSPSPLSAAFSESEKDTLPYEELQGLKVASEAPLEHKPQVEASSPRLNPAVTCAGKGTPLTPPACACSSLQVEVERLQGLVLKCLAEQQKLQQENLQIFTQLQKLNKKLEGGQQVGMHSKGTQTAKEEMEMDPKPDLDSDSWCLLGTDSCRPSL

[12] = target: RAF proto-oncogene serine/threonine-protein kinase (Homo sapiens, UniProt P04049); experiment: Inhibition of RAF1 Lys2 labeling site in human A-375 cells at 0.05 uM by KiNativ Profiling analysis relative to control; format: cell-based
[13] = target: STE20-like serine/threonine-protein kinase (Homo sapiens) (UniProt Q9H2G2); experiment: Inhibition of SLK Lys1 labeling site in human A-375 cells at 0.05 uM by KiNativ Profiling analysis relative to control; format: cell-based
[14] = target: Serine/threonine-protein kinase tousled-like 2 (Homo sapiens) (UniProt Q86UE8); experiment: Inhibition of TLK2 Lys1 labeling site in human A-375 cells at 0.05 uM by KiNativ Profiling analysis relative to control; format: cell-based

T1 sequence (P53779 whole entry): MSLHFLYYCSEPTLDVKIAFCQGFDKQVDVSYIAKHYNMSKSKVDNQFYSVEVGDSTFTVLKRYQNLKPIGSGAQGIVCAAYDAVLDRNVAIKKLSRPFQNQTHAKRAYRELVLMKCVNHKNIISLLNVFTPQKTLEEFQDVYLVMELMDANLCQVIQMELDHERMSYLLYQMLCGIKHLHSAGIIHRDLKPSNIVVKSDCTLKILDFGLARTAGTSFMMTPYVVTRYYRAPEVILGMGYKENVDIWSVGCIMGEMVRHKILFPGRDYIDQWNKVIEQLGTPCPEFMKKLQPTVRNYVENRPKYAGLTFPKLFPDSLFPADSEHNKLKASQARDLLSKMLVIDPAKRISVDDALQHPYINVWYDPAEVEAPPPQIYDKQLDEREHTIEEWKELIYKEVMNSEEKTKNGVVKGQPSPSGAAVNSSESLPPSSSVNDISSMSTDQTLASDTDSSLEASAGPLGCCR
Chain of Serine/threonine-protein kinase PLK1 (Homo sapiens) (P53350 whole entry): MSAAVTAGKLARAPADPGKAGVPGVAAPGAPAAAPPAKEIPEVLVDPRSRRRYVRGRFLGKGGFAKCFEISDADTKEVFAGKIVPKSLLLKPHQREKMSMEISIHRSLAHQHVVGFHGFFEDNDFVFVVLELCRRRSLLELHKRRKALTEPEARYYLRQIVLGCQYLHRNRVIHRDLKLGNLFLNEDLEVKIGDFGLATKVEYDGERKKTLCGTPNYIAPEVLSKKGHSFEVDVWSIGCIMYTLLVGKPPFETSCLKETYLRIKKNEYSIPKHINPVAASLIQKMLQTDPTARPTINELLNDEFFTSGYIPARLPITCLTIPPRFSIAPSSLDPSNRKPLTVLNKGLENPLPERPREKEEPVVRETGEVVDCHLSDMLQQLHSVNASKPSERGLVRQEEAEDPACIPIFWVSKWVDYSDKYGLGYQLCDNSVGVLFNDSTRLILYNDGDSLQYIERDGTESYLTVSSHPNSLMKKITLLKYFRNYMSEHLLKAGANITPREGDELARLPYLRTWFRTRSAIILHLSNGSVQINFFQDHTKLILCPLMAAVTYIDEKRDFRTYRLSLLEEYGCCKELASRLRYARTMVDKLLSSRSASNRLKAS
Chain of TRAF2 and NCK-interacting protein kinase (Homo sapiens) (Q9UKE5 whole entry, looked up): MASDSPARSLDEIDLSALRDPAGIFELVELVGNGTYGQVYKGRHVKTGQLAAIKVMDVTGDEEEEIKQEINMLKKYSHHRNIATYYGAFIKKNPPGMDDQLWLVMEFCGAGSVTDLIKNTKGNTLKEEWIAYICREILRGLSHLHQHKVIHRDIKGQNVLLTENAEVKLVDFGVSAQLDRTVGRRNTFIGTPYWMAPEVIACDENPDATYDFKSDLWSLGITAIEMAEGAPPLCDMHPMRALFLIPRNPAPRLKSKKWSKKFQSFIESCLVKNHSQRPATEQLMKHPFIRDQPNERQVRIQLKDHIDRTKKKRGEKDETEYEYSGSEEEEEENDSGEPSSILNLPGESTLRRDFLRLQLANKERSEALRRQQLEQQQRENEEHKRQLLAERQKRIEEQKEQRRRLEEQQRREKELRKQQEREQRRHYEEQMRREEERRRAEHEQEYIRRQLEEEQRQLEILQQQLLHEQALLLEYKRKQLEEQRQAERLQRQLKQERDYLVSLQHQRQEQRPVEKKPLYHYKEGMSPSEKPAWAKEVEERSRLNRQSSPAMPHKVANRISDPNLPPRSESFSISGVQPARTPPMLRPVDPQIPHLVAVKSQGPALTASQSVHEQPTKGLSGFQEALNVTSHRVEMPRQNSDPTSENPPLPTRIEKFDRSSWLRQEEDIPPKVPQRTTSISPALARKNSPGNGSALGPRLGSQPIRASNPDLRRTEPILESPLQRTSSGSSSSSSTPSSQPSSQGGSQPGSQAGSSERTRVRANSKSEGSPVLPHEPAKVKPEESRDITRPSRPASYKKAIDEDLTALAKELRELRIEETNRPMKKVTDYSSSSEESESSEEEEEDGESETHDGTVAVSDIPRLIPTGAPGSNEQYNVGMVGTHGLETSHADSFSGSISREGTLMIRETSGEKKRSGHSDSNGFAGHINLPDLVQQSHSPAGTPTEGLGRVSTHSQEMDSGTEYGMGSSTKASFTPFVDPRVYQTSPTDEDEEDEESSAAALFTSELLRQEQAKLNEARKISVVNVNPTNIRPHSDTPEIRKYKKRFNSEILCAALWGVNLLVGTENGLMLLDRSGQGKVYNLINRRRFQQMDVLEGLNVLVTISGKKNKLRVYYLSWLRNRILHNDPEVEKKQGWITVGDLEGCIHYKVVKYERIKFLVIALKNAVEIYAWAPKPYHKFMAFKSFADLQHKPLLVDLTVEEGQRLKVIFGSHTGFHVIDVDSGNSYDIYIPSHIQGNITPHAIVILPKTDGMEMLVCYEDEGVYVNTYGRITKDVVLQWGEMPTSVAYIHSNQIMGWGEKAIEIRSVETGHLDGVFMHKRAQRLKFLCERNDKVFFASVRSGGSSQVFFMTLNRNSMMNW
Chain of RAF proto-oncogene serine/threonine-protein kinase (P04049 whole entry): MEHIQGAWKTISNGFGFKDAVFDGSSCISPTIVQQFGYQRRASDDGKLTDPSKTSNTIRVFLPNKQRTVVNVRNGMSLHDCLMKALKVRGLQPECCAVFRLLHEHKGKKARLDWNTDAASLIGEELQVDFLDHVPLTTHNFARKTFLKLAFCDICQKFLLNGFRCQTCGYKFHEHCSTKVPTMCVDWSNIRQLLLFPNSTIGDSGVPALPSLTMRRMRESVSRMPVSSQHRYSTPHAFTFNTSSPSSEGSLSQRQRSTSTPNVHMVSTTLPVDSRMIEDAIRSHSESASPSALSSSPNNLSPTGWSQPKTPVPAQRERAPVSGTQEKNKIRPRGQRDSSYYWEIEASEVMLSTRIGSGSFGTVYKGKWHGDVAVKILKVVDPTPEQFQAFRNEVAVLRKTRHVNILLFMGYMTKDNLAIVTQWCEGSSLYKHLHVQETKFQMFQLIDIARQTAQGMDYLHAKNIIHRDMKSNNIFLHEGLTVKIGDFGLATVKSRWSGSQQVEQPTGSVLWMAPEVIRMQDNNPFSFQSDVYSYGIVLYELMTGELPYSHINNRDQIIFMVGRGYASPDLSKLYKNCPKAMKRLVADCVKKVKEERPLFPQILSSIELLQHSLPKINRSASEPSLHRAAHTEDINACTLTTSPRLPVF
Chain of Cyclin-dependent kinase 16 (Homo sapiens) (Q00536 whole entry): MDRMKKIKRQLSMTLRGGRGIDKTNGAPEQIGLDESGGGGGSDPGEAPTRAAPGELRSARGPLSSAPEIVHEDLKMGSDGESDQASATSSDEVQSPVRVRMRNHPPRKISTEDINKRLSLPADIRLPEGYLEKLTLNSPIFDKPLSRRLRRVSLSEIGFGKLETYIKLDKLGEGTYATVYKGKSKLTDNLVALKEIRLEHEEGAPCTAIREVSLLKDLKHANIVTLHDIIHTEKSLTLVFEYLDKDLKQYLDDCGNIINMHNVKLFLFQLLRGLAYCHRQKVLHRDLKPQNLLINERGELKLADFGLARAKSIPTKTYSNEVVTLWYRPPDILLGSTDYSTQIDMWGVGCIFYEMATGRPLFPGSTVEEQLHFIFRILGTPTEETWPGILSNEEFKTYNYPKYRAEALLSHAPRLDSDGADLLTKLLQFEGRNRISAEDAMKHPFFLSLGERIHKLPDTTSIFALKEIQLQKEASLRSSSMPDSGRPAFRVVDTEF
Chain of Tyrosine-protein kinase Fer (P16591 whole entry, looked up): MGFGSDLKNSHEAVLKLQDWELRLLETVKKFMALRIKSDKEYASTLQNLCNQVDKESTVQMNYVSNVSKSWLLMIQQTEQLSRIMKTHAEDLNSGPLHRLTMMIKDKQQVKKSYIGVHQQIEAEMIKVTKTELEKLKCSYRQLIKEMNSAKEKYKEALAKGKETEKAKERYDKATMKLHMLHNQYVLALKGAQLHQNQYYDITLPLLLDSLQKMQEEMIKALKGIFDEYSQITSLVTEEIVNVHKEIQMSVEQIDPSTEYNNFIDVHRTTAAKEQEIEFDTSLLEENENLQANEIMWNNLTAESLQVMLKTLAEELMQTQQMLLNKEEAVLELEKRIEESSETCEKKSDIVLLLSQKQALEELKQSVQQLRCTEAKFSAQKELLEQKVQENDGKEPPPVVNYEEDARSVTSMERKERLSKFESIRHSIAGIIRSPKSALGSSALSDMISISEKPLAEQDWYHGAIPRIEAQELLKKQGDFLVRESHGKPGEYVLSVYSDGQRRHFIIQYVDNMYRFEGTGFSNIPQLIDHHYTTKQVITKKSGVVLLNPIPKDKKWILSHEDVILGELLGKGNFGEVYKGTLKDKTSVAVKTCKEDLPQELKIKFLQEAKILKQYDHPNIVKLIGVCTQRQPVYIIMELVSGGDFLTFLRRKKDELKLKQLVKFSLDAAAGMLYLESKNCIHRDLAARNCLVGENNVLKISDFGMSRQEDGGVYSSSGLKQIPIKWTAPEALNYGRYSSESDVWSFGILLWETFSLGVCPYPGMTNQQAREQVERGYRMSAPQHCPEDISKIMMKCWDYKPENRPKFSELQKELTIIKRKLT
Chain of Mitogen-activated protein kinase 14 (Q16539 whole entry): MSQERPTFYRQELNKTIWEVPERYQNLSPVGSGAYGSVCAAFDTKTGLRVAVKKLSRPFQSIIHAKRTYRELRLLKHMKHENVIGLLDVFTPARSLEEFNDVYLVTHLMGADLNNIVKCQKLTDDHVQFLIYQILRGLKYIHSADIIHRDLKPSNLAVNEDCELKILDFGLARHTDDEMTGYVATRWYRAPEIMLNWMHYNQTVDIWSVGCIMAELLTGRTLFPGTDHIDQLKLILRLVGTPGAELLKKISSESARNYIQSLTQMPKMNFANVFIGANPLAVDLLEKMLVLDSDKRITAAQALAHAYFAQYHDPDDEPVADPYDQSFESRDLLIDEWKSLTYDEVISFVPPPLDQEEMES

Compound: CNc1cc(Oc2cc(C(=O)Nc3cc(N4CCN(C)CC4)cc(C(F)(F)F)c3)ccc2C)ncn1
- inhibition [1]: 7%
- inhibition [2]: 30.2%
- inhibition [3]: 2.7%

Compound: CCN1CCN(Cc2ccc(NC(=O)c3ccc(C)c(Oc4ccnc5[nH]ccc45)c3)cc2C(F)(F)F)CC1
- AUClast [4]: 1.369 µg·h/mL
- inhibition [5]: 73.7%
- inhibition [6]: > 94%
- inhibition [7]: 72.6%
- inhibition [8]: -0.1%
- inhibition [9]: -3.8%
- inhibition [10]: 62%
- inhibition [11]: 18.9%
- inhibition [12]: 69.8%
- inhibition [13]: 13%
- inhibition [14]: 13.4%

Compound: CNc1cc(Oc2cc(C(=O)Nc3cc(-n4cnc(C)c4)cc(C(F)(F)F)c3)ccc2C)ncn1
- inhibition [1]: 18.4%
- inhibition [2]: 50.2%
- inhibition [3]: 24.1%

Compound: CCN1CCN(Cc2ccc(NC(=O)c3ccc(C)c(/C=C/c4cnc5[nH]ccc5c4OC)c3)cc2C(F)(F)F)CC1
- AUClast [4]: 0.295 µg·h/mL
- inhibition [5]: 40.6%
- inhibition [6]: 52.7%
- inhibition [7]: 32.1%
- inhibition [8]: 7%
- inhibition [9]: -5.2%
- inhibition [10]: -9.9%
- inhibition [11]: -2.6%
- inhibition [12]: 63.7%
- inhibition [13]: 2.2%
- inhibition [14]: 17.1%
